rRNA inh HTS = reduced GFP signal of wild-type E. coli, primary screen, bacterial rRNA inhibitor project, GFP/RFP fluorescence, OD600, single point. E. coli WT GFP vs humanized-ribosome RFP mutants, 24 h; hits give low values; DMSO median 0, no signal -100. GFP signal change (wild-type ribosome), % (no concentration beside the values). 1.6% of 350,000 active;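 active = significant combined selectivity score with lowered wild-type GFP, culture density cut under 30%, mutant RFP and density less affected; inactive = any of these conditions unmet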
XiGFP reactiv = activators of inactive X chromosome reactivation, primary screen, imaging, XiGFP fibroblasts, GFP high-content imaging, set 2 | XiGFP mouse fibroblasts, % GFP-positive cells imaging, 3 d; cells co-treated with 5-aza-dC sensitizer; scaled so ellipticine positive control = 100% | activation, % at 7.58 µM | 0.055% of 360,000 active;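 active = mean normalized replicate activation at least 10% and every replicate at or above 10%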;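 note: 0% = median of on-plate neutral control wells and 100% = ellipticine 6 µM median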
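material = 68-5-11 XiGFP fibroblast line | medium = DMEM plus 5-aza-dC sensitizer | schedule = 3 days compound exposure | benchmarks = positive control ellipticine, 6 µM final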
SR-BI uptake up = activators of SR-BI mediated DiI-HDL uptake, primary screen, ldlA[mSR-BI] CHO cells, DiI fluorescence; 3 h; 100 = double the neutral-control signal; AID 504775, 2011; 0.096% of 320,000 active; activation, % at 12.5 µM;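 active = mean replicate activation of at least 60% and every replicate at or above 60%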;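 note: 0% = median plate neutral-control signal and 100% = twice that signal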
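Material: SR-BI-overexpressing, LDLR-lacking CHO cells | Dosing: Single compound concentration, delivered by pin transfer | Probe or stimulus: Labelled HDL, 10 µg/mL | Signal: Bottom-read cell fluorescence after medium removal, ex 550/em 595 nm | Schedule: 3 h, 37 °C | Evaluation: HDL uptake via cellular fluorescence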
dFosB act = activators of delta FosB homodimer, primary screen, biochemical, fluorescence polarization, TAMRA-CDK5 oligo, single point | Protein FosB (Mus musculus), P13346 | purified delta FosB; percent of positive-control signal above neutral wells | activation, % at 25 µM | 0.99% of 340,000 active;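 active = mean activation above about 17%, with every replicate also reaching it, limit read from the data, passing the limit was not always enough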
SR-BI HDL uptake = inhibitors of SR-BI mediated HDL lipid uptake, primary screen, ldlA[mSR-BI] cells, fluorescence, single point; ldlA[mSR-BI] CHO cells, DiI-HDL uptake fluorescence, 3 h; inhibition, % at 12.5 µM; 0.96% of 320,000 active; AID 488896, 2010;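 active = mean replicate inhibition of at least 70% and a set share of replicates each scoring 70 or more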;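 note: 0% = median of neutral control wells and 100% = median of positive control wells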
Target sequence (Q61009 whole entry, looked up): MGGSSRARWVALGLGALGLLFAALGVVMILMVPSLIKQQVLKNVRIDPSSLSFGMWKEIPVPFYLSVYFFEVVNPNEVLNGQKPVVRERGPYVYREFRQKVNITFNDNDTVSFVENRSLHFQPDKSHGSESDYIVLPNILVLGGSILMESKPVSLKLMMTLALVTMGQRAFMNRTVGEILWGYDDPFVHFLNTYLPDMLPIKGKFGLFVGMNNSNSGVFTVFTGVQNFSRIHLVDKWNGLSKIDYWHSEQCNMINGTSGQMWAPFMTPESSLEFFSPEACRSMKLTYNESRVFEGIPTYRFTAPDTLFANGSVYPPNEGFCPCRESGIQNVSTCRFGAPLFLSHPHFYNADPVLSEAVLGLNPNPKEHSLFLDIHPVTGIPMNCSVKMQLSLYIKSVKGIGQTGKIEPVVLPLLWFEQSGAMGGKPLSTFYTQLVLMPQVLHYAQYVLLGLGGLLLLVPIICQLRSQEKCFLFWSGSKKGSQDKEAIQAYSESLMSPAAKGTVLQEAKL
PvdQ inh = P. aeruginosa PvdQ acylase inhibitors, primary screen, biochemical, fluorescence, plate reader and imaging, single point; PvdQ acylase [Pseudomonas aeruginosa LESB58]; purified PvdQ acylase; inhibition, % at 10 µM; 0.063% of 340,000 active; AID 488965, 2010; in the data active = inhibition above about 30%, passing the limit was not always enough;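 note: 0% = vehicle neutral wells and 100% = reference inhibitor wells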
The depositor's hits bear a star; i = inactive; / = not tested or not shown. Most compounds without a hit are left out; they make up all but 2.6% or so of the library.

SMILES | rRNA inh HTS | XiGFP reactiv | SR-BI uptake up | dFosB act | SR-BI HDL uptake | PvdQ inh
COc1cc(OC)c(NC(=O)c2ccco2)cc1Cl | / | / | -35.5 | -8.6 | 35.5 | 10.9
COc1cccc(-c2cc3nc4c(c(NCC(C)(C)CN(C)C)n3n2)CCCC4)c1 | -52.2 | 0.0 | -18.3 | 2.1 | 18.3 | 2.7
Cc1onc(-c2ccccc2)c1C(=O)NC(=S)NNC(=O)c1ccccc1O | -25.0 | 0.0 | -116.7 | -1.6 | 116.8* | 3.7
Cc1ccc(C(=O)Nc2ccccc2C(=O)O)cc1S(=O)(=O)Nc1ccc(Br)cc1 | -35.9* | 1.8 | / | -14.8 | / | 3.0
O=C(N/N=C/c1c[nH]c2ccc(Br)cc12)c1ccc2c(c1)OCO2 | -30.3* | 0.5 | 1.8 | -8.2 | -1.8 | -3.1
CSc1nsc(N/N=C/c2ccccc2)c1C#N | -22.5* | 0.5 | -38.6 | -0.1 | 38.6 | 8.3
O=C(/C=C/c1ccc(F)cc1)NC(=S)N1CCN(Cc2ccccc2)CC1 | -33.8* | 0.0 | -17.4 | -7.0 | 17.4 | -8.0
CCCCCCC(=O)Nc1nc(C)c(-c2csc(Nc3ccccc3OC)n2)s1 | 10.3 | 0.0 | -79.6 | -13.4 | 79.6* | -12.9
O=C(/C=C/c1ccc(OCc2ccccc2)c(OCc2ccccc2)c1)c1cccnc1 | / | 0.4 | -83.7 | -4.7 | 83.7* | 1.1
CCC(CO)Oc1cc(NC(=O)c2ccc(F)cc2)c2ncn(C(C)C)c2c1 (configuration not stated) | 7.1 | 0.1 | -41.0 | 3.3 | 41.0 | 10.3
CC(=O)c1ccc(-n2nnnc2SCC(=O)Nc2cccc(NC(=O)c3ccco3)c2)cc1 | / | / | -40.0 | -1.8 | 40.0 | -4.3
Cc1cc(N/N=C/c2ccc(N(C)C)cc2)nc(NCc2ccccc2)n1 | -4.6 | 0.4 | -80.5 | 7.6 | 80.5* | -1.9
Cc1ccc(C)c(NC(=O)C2CC(O)CN2C(=O)Oc2ccccc2)c1 (configuration not stated) | 4.2 | 0.0 | 4.9 | -5.3 | -4.9 | 4.9
CCN(c1ccccc1)S(=O)(=O)c1ccc(Cl)c(C(=O)NCCc2ccc(OC)cc2)c1 | / | 0.1 | -1.3 | -6.2 | 1.3 | -11.3
COC(=O)c1cc(S(=O)(=O)Nc2nn(C)c3cccc(F)c23)oc1C | 13.2 | -0.1 | 17.2 | -2.3 | -17.2 | -3.8
COc1ccc2c3c(n(C)c2c1)[C@H](CO)N(C(=O)Nc1ccc(F)cc1)CC31CN(C(=O)c2ccc3c(c2)OCO3)C1 | 2.7 | 0.1 | / | / | / | /
CCN(Cc1ccccc1)S(=O)(=O)c1ccc(C(=O)N(CCCN(C)C)c2nc3cc(OC)ccc3s2)cc1 | -56.3 | 0.2 | 33.4 | -14.4 | -33.4 | -10.7
CCn1c(COc2ccccc2)nnc1SCC(=O)c1cccc([N+](=O)[O-])c1 | -24.4* | / | -26.9 | -10.8 | 26.9 | -6.3
CCN(CC)C(=O)COc1ccc(/C(C)=N/NC(=O)c2ccccc2O)cc1 | -13.8 | 0.0 | -16.4 | 0.9 | 16.4 | -5.8
C[C@@H]1CN([C@@H](C)CO)S(=O)(=O)c2ccc(-c3ccccc3)cc2O[C@H]1CN(C)C(=O)C1CCCCC1 | -10.9 | -0.7 | / | / | / | /
CCOc1[nH]n(-c2ccc(Cl)cc2)c(=O)c1C=Nc1ccc(Cl)cc1 | / | / | -74.5 | -3.4 | 74.5* | -9.4
COc1ccc(NC(=O)NNC(=O)COc2ccc3cc(Br)ccc3c2)c(OC)c1 | 7.4 | 0.0 | -1.0 | 82.2* | 1.0 | -16.3
CCN(CC)S(=O)(=O)c1ccc(-c2nnc(SCc3nnc(-c4ccc(C)cc4)o3)n2CC)cc1 | / | / | -72.1 | -2.7 | 72.1* | -13.2
CC12CCC(=O)N1C(C(=O)Nc1ccccc1N1CCOCC1)CS2 (configuration not stated) | 14.8 | 0.1 | -1.7 | 0.4 | 1.7 | 1.6
CO[C@H]1CN(C)C(=O)c2cc(NC(=O)c3ccccc3F)ccc2OC[C@H](C)N(CC2CC2)C[C@H]1C | 1.3 | -0.4 | / | / | / | /
